Experimental data taken from ChEMBL document CHEMBL1138503, “(Z)- and (E)-2-(1,2-dihydroxyethyl)methylenecyclopropane analogues of 2'-deoxyadenosine and 2'-deoxyguanosine. Synthesis of all stereoisomers, absolute configuration, and antiviral activity” (J Med Chem, 2009).
pEC50: −log10 of the molar value. Activity calls are given as the source filed them. The calls are words filed in the database; no cut-off is given here.

Experiments:
[1] = tested on: Hepatitis B virus; experiment: Antiviral activity against Hepatitis B virus; assay type: functional, organism-based
[2] = tested on: Human betaherpesvirus 5; experiment: Antiviral activity against Human cytomegalovirus AD169 infected in human foreskin fibroblast cells assessed as inhibition of virus-induced cytopathic effect; assay type: functional, organism-based; conditions: Human betaherpesvirus 5, AD169, Fibroblast
Procedure, shortened: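 HCMV strain AD169 grown in human foreskin fibroblasts; cytopathic effect (CPE) inhibition assay gives EC50; cytotoxicity taken by neutral red uptake.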

[3] = tested on: Human betaherpesvirus 5; experiment: Antiviral activity against Human cytomegalovirus Towne infected in human foreskin fibroblast cells by plaque reduction assay; assay type: functional, organism-based; conditions: Human betaherpesvirus 5, Towne
Procedure, shortened: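 HCMV Towne in human foreskin fibroblasts, plaque reduction assay; EC50 from plaque counts; cytotoxicity scored visually in uninfected HFF used for the plaque assays.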

[4] = tested on: Human betaherpesvirus 5; experiment: Antiviral activity against cyclopropavir-resistant Human cytomegalovirus isolate 2696r with phosphotransferase UL97 mutation by plaque reduction assay; assay type: functional, organism-based; conditions: Human betaherpesvirus 5, isolate 2696r
Procedure, shortened: (§1)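 Plaque reduction in HFF cells with UL97-mutant HCMV raised from Towne: E8 (two point mutations in UL97, selected by growth in synadenol) and 2696r (truncated UL97, selected in cyclopropavir). Four drug concentrations tested in duplicate; EC50 from plaque counts.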

[5] = tested on: Murid betaherpesvirus 1; experiment: Antiviral activity against Murine cytomegalovirus infected in mouse embryonic fibroblast cells by plaque reduction assay; assay type: functional, organism-based; conditions: Murid betaherpesvirus 1, Fibroblast
Procedure, shortened: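 MCMV plaque reduction assay in mouse embryonic fibroblast (MEF) cells; EC50 from plaque counts.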

[6] = tested on: Hepatitis C virus; experiment: Antiviral activity against Hepatitis C virus; assay type: functional, organism-based; conditions: Hepacivirus hominis
[7] = tested on: Human betaherpesvirus 5; experiment: Antiviral activity against Human cytomegalovirus E8 with phosphotransferase UL97 two point mutation by plaque reduction assay; assay type: functional, organism-based; conditions: Human betaherpesvirus 5, E8; procedure, shortened: as §1
[8] = (§2) Cytotoxicity against HFF cells by neutral red uptake assay; assay type: cell-based; conditions: human, HFF cells
Procedure, shortened: (§3)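 Uninfected HFF cells, run alongside the HCMV cytopathic effect inhibition assay. Cytotoxicity read by neutral red uptake.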

[9] = (§4) Cytotoxicity against HFF cells by plaque reduction assay; assay type: cell-based; conditions: human, HFF cells
Procedure, shortened: (§5)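 Cytotoxicity scored visually in uninfected HFF cells run alongside the HCMV plaque reduction assays.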

[10] = Cytotoxicity against human Akata cells; assay type: cell-based
[11] = tested on: Human gammaherpesvirus 4; experiment: Antiviral activity against Epstein-Barr virus infected in human Akata cells by DNA hybridization assay; assay type: functional, organism-based; conditions: human gammaherpesvirus 4, Akata
Procedure, shortened: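 EBV DNA hybridization assay run in Akata cells; EC50 by DNA hybridization.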

[12] = molecular target: T1, Adenosine deaminase (Bos taurus) (UniProt P56658); experiment: Activity of calf intestine adenosine deaminase assessed as deamination after 48 hrs; design: concentration or dose not given beside the values
T1 sequence (whole entry): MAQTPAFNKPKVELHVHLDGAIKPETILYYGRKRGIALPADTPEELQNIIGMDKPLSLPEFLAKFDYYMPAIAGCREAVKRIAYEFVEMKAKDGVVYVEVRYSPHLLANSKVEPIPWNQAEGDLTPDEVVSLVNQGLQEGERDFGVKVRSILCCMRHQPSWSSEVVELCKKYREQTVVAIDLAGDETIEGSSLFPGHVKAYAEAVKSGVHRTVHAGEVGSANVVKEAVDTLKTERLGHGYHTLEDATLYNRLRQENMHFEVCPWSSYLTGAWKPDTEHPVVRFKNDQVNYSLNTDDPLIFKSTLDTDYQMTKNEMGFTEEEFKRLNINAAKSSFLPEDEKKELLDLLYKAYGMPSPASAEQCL
Procedure, shortened: (§6)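 Substrate (2 µmol) stirred with calf intestine ADA (1.7 units) in 0.05 M Na2HPO4, pH 7.5, 0.6 mL total. Aliquots withdrawn, diluted with buffer, and UV spectra recorded. Deamination followed as the fall in absorbance at 260 nm, expressed as percent deaminated at 24 h and 48 h.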

[13] = molecular target: T1, Adenosine deaminase (Bos taurus); experiment: Activity of calf intestine adenosine deaminase assessed as deamination after 24 hrs; design: concentration or dose not given beside the values; procedure, shortened: as §6
[14] = tested on: HFF; experiment: as §2; assay type: cell-based; conditions: human, hff; procedure, shortened: as §3
[15] = tested on: HFF; experiment: as §4; assay type: cell-based; conditions: human, hff; procedure, shortened: as §5
[16] = Cytotoxicity against african green monkey BSC1 cells; assay type: cell-based; conditions: chlorocebus aethiops, bsc-1
[17] = tested on: Human alphaherpesvirus 2; experiment: Antiviral activity against HSV2 infected in human foreskin fibroblast cells; assay type: functional, organism-based
[18] = tested on: Human alphaherpesvirus 1; experiment: Antiviral activity against HSV1 infected in human foreskin fibroblast cells; assay type: functional, organism-based
[19] = tested on: Human alphaherpesvirus 1; experiment: Antiviral activity against HSV1 infected in african green monkey BSC1 cells by ELISA; assay type: functional, organism-based; conditions: Human alphaherpesvirus 1, BSC-1
[20] = tested on: MEF; experiment: Cytotoxicity against MEF cells; assay type: cell-based; conditions: mouse
[21] = tested on: Human alphaherpesvirus 3; experiment: Antiviral activity against Varicella zoster virus infected in human foreskin fibroblast cells; assay type: functional, organism-based; conditions: Human alphaherpesvirus 3, Fibroblast

Structure (SMILES) | Activity [1] | pEC50 [2] | pEC50 [3] | Activity [6] | CC50 ([10]; akata) [µM] | pEC50 [11] | Activity [12] [%] | Activity [13] [%] | CC50 [14] [µM] | other results
Nc1nc2c(ncn2COC(CO)CO)c(=O)[nH]1 [GANCICLOVIR] | inactive | 7.40 | 5.92 | inactive | – | – | – | – | – | pEC50 [4]: 4.38; pEC50 [5]: 5.26; pEC50 [7]: 4.66
Nc1nc(O)c2ncn(COC(CO)CO)c2n1 [GANCICLOVIR] | – | – | – | – | – | – | – | – | – | CC50 [8]: > 100 µM; CC50 [9]: > 100 µM
Nc1nc2c(ncn2/C=C2/C[C@@H]2[C@H](O)CO)c(=O)[nH]1 | inactive | < 3.52 | < 4.00 | inactive | 54 | 4.37 | – | – | – | –
Nc1ncnc2c1ncn2/C=C1/C[C@H]1[C@@H](O)CO | inactive | < 4.22 | < 4.00 | inactive | 61.5 | 4.28 | 0 | 0 | – | –
Nc1ncnc2c1ncn2/C=C1/C[C@H]1[C@H](O)CO | inactive | < 4.22 | < 4.00 | inactive | 93.5 | 4.22 | 0 | 0 | 206 | –
Nc1nc2c(ncn2COCCO)c(=O)[nH]1 [ACYCLOVIR] | inactive | – | – | inactive | – | 5.48 | – | – | – | CC50 ([10]; Akata cells): > 100 µM
Nc1ncnc2c1ncn2/C=C1\C[C@@H]1[C@@H](O)CO | inactive | < 3.52 | < 4.00 | inactive | 50.6 | 4.30 | 100 | 100 | – | –
Nc1ncnc2c1ncn2/C=C1\C[C@@H]1[C@H](O)CO | inactive | < 4.22 | < 4.00 | inactive | 57 | < 4.70 | 100 | 85 | – | CC50 [15]: > 100 µM
Nc1ncnc2c1ncn2/C=C1\C[C@H]1[C@H](O)CO | inactive | < 4.22 | < 4.00 | inactive | 72.7 | 5.01 | 85 | 65 | 194 | –
Nc1ncnc2c1ncn2/C=C1/C[C@@H]1[C@@H](O)CO | inactive | < 4.22 | < 4.00 | inactive | 55 | 4.37 | 80 | 65 | > 300 | –
Nc1nc2c(ncn2/C=C2\C[C@@H]2[C@@H](O)CO)c(=O)[nH]1 | inactive | < 3.52 | < 4.00 | inactive | 61 | 4.74 | – | – | – | –
Nc1nc2c(ncn2/C=C2\C[C@H]2[C@@H](O)CO)c(=O)[nH]1 | inactive | < 4.22 | < 4.00 | inactive | 75 | 4.40 | – | – | 298 | –
Nc1nc2c(ncn2/C=C2/C[C@@H]2[C@@H](O)CO)c(=O)[nH]1 | inactive | < 3.52 | < 4.00 | inactive | 56 | < 4.70 | – | – | – | –
Nc1ncnc2c1ncn2/C=C1\C[C@H]1[C@@H](O)CO | inactive | < 4.22 | < 4.00 | inactive | 73 | 4.77 | 100 | 100 | 264 | –
Nc1ncnc2c1ncn2/C=C1/C[C@@H]1[C@H](O)CO | inactive | 3.52 | < 4.00 | inactive | 50.5 | < 4.70 | 80 | 45 | – | –
Nc1nc2c(ncn2/C=C2\C[C@@H]2[C@H](O)CO)c(=O)[nH]1 | inactive | < 4.22 | < 4.00 | inactive | 67 | < 4.70 | – | – | > 300 | –
Nc1nc2c(ncn2/C=C2/C[C@H]2[C@@H](O)CO)c(=O)[nH]1 | inactive | 5.12 | 5.17 | inactive | 78 | 5.10 | – | – | 299 | CC50 [16]: > 100 µM; pEC50 [4]: < 4.00; CC50 [15]: > 100 µM; pEC50 [5]: 4.95; Activity [17]: inactive; Activity [18]: inactive; pEC50 [7]: 4.14; pEC50 [19]: 4.30; Activity [20]: Not Active; pEC50 [21]: 4.33
Nc1nc2c(ncn2/C=C2/CC2(CO)CO)c(=O)[nH]1 [FILOCICLOVIR] | inactive | 6.31 | 6.34 | inactive | – | 6.66 | – | – | – | CC50 [8]: > 100 µM; pEC50 [4]: 4.55; CC50 [9]: > 100 µM; pEC50 [7]: 5.10
Nc1nc2c(ncn2/C=C2/C[C@H]2[C@H](O)CO)c(=O)[nH]1 | inactive | < 3.52 | < 4.00 | inactive | 62.6 | < 4.70 | – | – | – | –
Nc1nc2c(ncn2/C=C2\C[C@H]2[C@H](O)CO)c(=O)[nH]1 | inactive | < 3.52 | < 4.00 | inactive | 86.6 | 4.23 | – | – | – | CC50 [15]: > 300 µM
